Columns and labels:
[1] = Half life in MRP2-deficient Wistar rat at 20 mg/kg, po by LC-MS/MS analysis; type: ADME, organism-based; set-up: dose 20 mg/kg, route oral; conditions: in vivo
Procedure, shortened: (§1)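 Male Wistar wild-type rats and Mrp2-deficient TR⁻ rats with femoral artery and vein cannulas. Sulfasalazine given as an iv bolus (5 mg/kg, water at pH 9–10) and by oral gavage, each followed by arterial plasma sampling over 24 h. Sulfasalazine and sulfapyridine measured by LC-MS/MS; noncompartmental parameters; mean ± S.D., n = 3.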

[2] = test system: Rattus norvegicus; experiment: AUC (infinity) in MRP2 knockout Sprague-Dawley rat treated with sulfasalazine at 20 mg/kg, po by LC-MS/MS analysis; type: ADME, organism-based, Plasma; set-up: dose 20 mg/kg, route oral, time infinity; conditions: in vivo
Procedure, shortened: (§2)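 Male Sprague-Dawley knockout or age/weight-matched wild-type rats with femoral artery and vein cannulas. Crossover design: day 0 i.v. bolus 5 mg/kg sulfasalazine in water at pH 9–10, then day 3 gavage 20 mg/kg in 0.5% carboxymethyl cellulose/PBS pH 7.4. Arterial plasma was sampled to 24 h. Sulfasalazine and sulfapyridine were measured by LC-MS/MS (1–5000 ng/ml). Parameters are noncompartmental; n = 4–8, mean ± S.D.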

[3] = Cmax in wild-type Wistar rat at 20 mg/kg, po by LC-MS/MS analysis; type: ADME, organism-based; set-up: dose 20 mg/kg, route oral; conditions: in vivo
Procedure, shortened: (§3)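 Male Wistar wild-type or Mrp2-deficient TR⁻ rats with femoral artery and vein cannulas. Sulfasalazine was given as a 5 mg/kg i.v. bolus and as a 20 mg/kg oral dose. Arterial plasma was sampled to 24 h and analysed for parent and sulfapyridine by LC-MS/MS. Noncompartmental parameters; n = 3, mean ± S.D.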

[4] = AUC (infinity) in wild-type Wistar rat at 20 mg/kg, po by LC-MS/MS analysis; type: ADME, organism-based; set-up: dose 20 mg/kg, route oral, time infinity; conditions: plasma; procedure, shortened: as §3
[5] = Half life in MDR1A knockout Sprague-Dawley rat treated with sulfasalazine at 20 mg/kg, po by LC-MS/MS analysis; type: ADME, organism-based; set-up: dose 20 mg/kg, route oral; conditions: in vivo
Procedure, shortened: (§4)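 Male Sprague-Dawley knockout rats or wild-type rats matched for age and weight, with femoral artery and vein cannulas. Crossover design: sulfasalazine 5 mg/kg iv bolus (water, pH 9–10) on day 0, then 20 mg/kg oral gavage (0.5% carboxymethyl cellulose in PBS, pH 7.4) on day 3. Arterial plasma collected 0–24 h. Sulfasalazine and sulfapyridine measured by LC-MS/MS; noncompartmental parameters; mean ± S.D., n = 4 to 8.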

[6] = Tmax in MDR1A knockout Sprague-Dawley rat treated with sulfasalazine at 20 mg/kg, po by LC-MS/MS analysis; type: ADME, organism-based; set-up: dose 20 mg/kg, route oral; conditions: in vivo; procedure, shortened: as §4
[7] = Tmax in MRP2 knockout Sprague-Dawley rat treated with sulfasalazine at 20 mg/kg, po by LC-MS/MS analysis; type: ADME, organism-based; set-up: dose 20 mg/kg, route oral; conditions: in vivo; procedure, shortened: as §4
[8] = test system: Rattus norvegicus; experiment: Drug metabolism in MRP2 knockout Sprague-Dawley rat assessed as metabolite to parent ratio treated with sulfasalazine at 20 mg/kg, po; type: ADME, organism-based; set-up: dose 20 mg/kg, route oral; conditions: in vivo; procedure, shortened: as §2
[9] = test system: Rattus norvegicus; experiment: Drug metabolism in wild-type Sprague-Dawley rat assessed as metabolite to parent ratio treated with sulfasalazine at 20 mg/kg, po; type: ADME, organism-based; set-up: dose 20 mg/kg, route oral; conditions: in vivo; procedure, shortened: as §2
[10] = Cmax in MRP2-deficient Wistar rat at 20 mg/kg, po by LC-MS/MS analysis; type: ADME, organism-based; set-up: dose 20 mg/kg, route oral; conditions: in vivo; procedure, shortened: as §3
[11] = Tmax in wild-type Sprague-Dawley rat treated with sulfasalazine at 20 mg/kg, po by LC-MS/MS analysis; type: ADME, organism-based; set-up: dose 20 mg/kg, route oral; conditions: in vivo; procedure, shortened: as §4
[12] = test system: Rattus norvegicus; experiment: AUC (infinity) in BCRP knockout Sprague-Dawley rat treated with sulfasalazine at 20 mg/kg, po by LC-MS/MS analysis; type: ADME, organism-based, Plasma; set-up: dose 20 mg/kg, route oral, time infinity; conditions: in vivo; procedure, shortened: as §2
[13] = Tmax in BCRP knockout Sprague-Dawley rat treated with sulfasalazine at 20 mg/kg, po by LC-MS/MS analysis; type: ADME, organism-based; set-up: dose 20 mg/kg, route oral; conditions: in vivo; procedure, shortened: as §4
[14] = Half life in wild-type Sprague-Dawley rat treated with sulfasalazine at 20 mg/kg, po by LC-MS/MS analysis; type: ADME, organism-based; set-up: dose 20 mg/kg, route oral; conditions: in vivo; procedure, shortened: as §4
[15] = test system: Rattus norvegicus; experiment: Cmax in MDR1A knockout Sprague-Dawley rat treated with sulfasalazine at 20 mg/kg, po by LC-MS/MS analysis; type: ADME, organism-based; set-up: dose 20 mg/kg, route oral; conditions: in vivo; procedure, shortened: as §2
[16] = test system: Rattus norvegicus; experiment: Cmax in MRP2 knockout Sprague-Dawley rat treated with sulfasalazine at 20 mg/kg, po by LC-MS/MS analysis; type: ADME, organism-based; set-up: dose 20 mg/kg, route oral; conditions: in vivo; procedure, shortened: as §2
[17] = test system: Rattus norvegicus; experiment: Drug metabolism in MRP2-deficient Wistar rat assessed as metabolite to parent ratio treated with sulfasalazine at 20 mg/kg, po; type: ADME, organism-based; set-up: dose 20 mg/kg, route oral; conditions: in vivo; procedure, shortened: as §3
[18] = test system: Rattus norvegicus; experiment: Drug metabolism in wild-type Wistar rat assessed as metabolite to parent ratio treated with sulfasalazine at 20 mg/kg, po; type: ADME, organism-based; set-up: dose 20 mg/kg, route oral; conditions: in vivo; procedure, shortened: as §3
[19] = Half life in BCRP knockout Sprague-Dawley rat treated with sulfasalazine at 20 mg/kg, po by LC-MS/MS analysis; type: ADME, organism-based; set-up: dose 20 mg/kg, route oral; conditions: in vivo; procedure, shortened: as §4
[20] = test system: Rattus norvegicus; experiment: Cmax in wild-type Sprague-Dawley rat treated with sulfasalazine at 20 mg/kg, po by LC-MS/MS analysis; type: ADME, organism-based; set-up: dose 20 mg/kg, route oral; conditions: in vivo; procedure, shortened: as §2
[21] = Half life in wild-type Wistar rat at 20 mg/kg, po by LC-MS/MS analysis; type: ADME, organism-based; set-up: dose 20 mg/kg, route oral; conditions: in vivo; procedure, shortened: as §1
[22] = test system: Rattus norvegicus; experiment: Cmax in BCRP knockout Sprague-Dawley rat treated with sulfasalazine at 20 mg/kg, po by LC-MS/MS analysis; type: ADME, organism-based; set-up: dose 20 mg/kg, route oral; conditions: in vivo; procedure, shortened: as §2
[23] = AUC (infinity) in MRP2-deficient Wistar rat at 20 mg/kg, po by LC-MS/MS analysis; type: ADME, organism-based; set-up: time infinity, dose 20 mg/kg, route oral; conditions: plasma; procedure, shortened: as §3
[24] = test system: Rattus norvegicus; experiment: AUC (infinity) in MDR1A knockout Sprague-Dawley rat treated with sulfasalazine at 20 mg/kg, po by LC-MS/MS analysis; type: ADME, organism-based, Plasma; set-up: time infinity, dose 20 mg/kg, route oral; conditions: in vivo; procedure, shortened: as §2
[25] = Tmax in wild-type Wistar rat at 20 mg/kg, po by LC-MS/MS analysis; type: ADME, organism-based; set-up: dose 20 mg/kg, route oral; conditions: in vivo; procedure, shortened: as §1
[26] = Tmax in MRP2-deficient Wistar rat at 20 mg/kg, po by LC-MS/MS analysis; type: ADME, organism-based; set-up: dose 20 mg/kg, route oral; conditions: in vivo; procedure, shortened: as §1
[27] = test system: Rattus norvegicus; experiment: AUC (infinity) in wild-type Sprague-Dawley rat treated with sulfasalazine at 20 mg/kg, po by LC-MS/MS analysis; type: ADME, organism-based, Plasma; set-up: time infinity, dose 20 mg/kg, route oral; conditions: in vivo; procedure, shortened: as §2
[28] = test system: Rattus norvegicus; experiment: Drug metabolism in MDR1A knockout Sprague-Dawley rat assessed as metabolite to parent ratio treated with sulfasalazine at 20 mg/kg, po; type: ADME, organism-based; set-up: dose 20 mg/kg, route oral; conditions: in vivo; procedure, shortened: as §2
[29] = test system: Rattus norvegicus; experiment: Drug metabolism in BCRP knockout Sprague-Dawley rat assessed as metabolite to parent ratio treated with sulfasalazine at 20 mg/kg, po; type: ADME, organism-based; set-up: dose 20 mg/kg, route oral; conditions: in vivo; procedure, shortened: as §2
[30] = Half life in MRP2 knockout Sprague-Dawley rat treated with sulfasalazine at 20 mg/kg, po by LC-MS/MS analysis; type: ADME, organism-based; set-up: dose 20 mg/kg, route oral; conditions: in vivo; procedure, shortened: as §4

`Nc1ccc(S(=O)(=O)Nc2ccccn2)cc1` [SULFAPYRIDINE] showed a half-life [1] of 1.7 h, an AUC [2] of 12675 ng.Eq.hr/ml and a Cmax [3] of 4320 ng/mL. It also gave an AUC(0-inf) [4] of 29400 ng·h/mL, a half-life [5] of 1.3 h and a Tmax [6] of 7 h. For the same compound, the Tmax [7] was 4.4 h, the Ratio [8] was 22 and the Ratio [9] was 50. It also gave a Cmax [10] of 3240 ng/mL, a Tmax [11] of 5 h and an AUC [12] of 14576 ng.Eq.hr/ml. It also gave a Tmax [13] of 4 h, a half-life [14] of 2.3 h and a Cmax [15] of 2525 ng.Eq/ml. For the same compound, the Cmax [16] was 2499 ng.Eq/ml, the Ratio [17] was 34 and the Ratio [18] was 16. It also gave a half-life [19] of 1.7 h, a Cmax [20] of 4764 ng.Eq/ml and a half-life [21] of 2.3 h. It also gave a Cmax [22] of 2843 ng.Eq/ml, an AUC(0-inf) [23] of 15400 ng·h/mL and an AUC [24] of 14985 ng.Eq.hr/ml. The Tmax [25] was 4 h, the Tmax [26] was 4 h and the AUC [27] was 21992 ng.Eq.hr/ml. It also gave a Ratio [28] of 24, a Ratio [29] of 4.6 and a half-life [30] of 1.6 h.
